Values joined by “and” are separate entries in the source; they are usually repeats but may differ in a detail not shown here. Equal values may be shown once. Active and inactive are the calls of the source. No cut-off for these calls is given here.
Key:
[1] = system: tsA201; assay: Displacement of [3H]methyllycaconitine from chimeric alpha-7nAChR W55A/Y195A mutant /5HT3A receptor in tsA201 cells; format: cell-based; details: Homo sapiens
How it was run: (§1)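 tsA-201 cells transiently transfected with 4 µg WT or mutant α7/5-HT3A chimera and assayed 2 days later. Membranes washed twice at 50000g in 50 mM Tris-HCl pH 7.2. Incubated with 0.5 nM [3H]MLA and compound for 2.5 h at room temperature with shaking; nonspecific binding with 5 mM (S)-nicotine. PEI-soaked GF/C filtration, scintillation counting. Ki derived; duplicate, 3–7 experiments.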

[2] = system: tsA201; assay: Displacement of [3H]methyllycaconitine from chimeric alpha-7nAChR Y188A mutant/5-HT3A receptor in tsA201 cells; format: cell-based; details: Homo sapiens; how it was run: as §1
[3] = target: T1, 5-hydroxytryptamine receptor 3A (Homo sapiens, UniProt P46098); assay: Displacement of [3H]GR65630 from human 5HT3A receptor in HEK293 cells; format: cell-based
T1 sequence (P46098 whole entry): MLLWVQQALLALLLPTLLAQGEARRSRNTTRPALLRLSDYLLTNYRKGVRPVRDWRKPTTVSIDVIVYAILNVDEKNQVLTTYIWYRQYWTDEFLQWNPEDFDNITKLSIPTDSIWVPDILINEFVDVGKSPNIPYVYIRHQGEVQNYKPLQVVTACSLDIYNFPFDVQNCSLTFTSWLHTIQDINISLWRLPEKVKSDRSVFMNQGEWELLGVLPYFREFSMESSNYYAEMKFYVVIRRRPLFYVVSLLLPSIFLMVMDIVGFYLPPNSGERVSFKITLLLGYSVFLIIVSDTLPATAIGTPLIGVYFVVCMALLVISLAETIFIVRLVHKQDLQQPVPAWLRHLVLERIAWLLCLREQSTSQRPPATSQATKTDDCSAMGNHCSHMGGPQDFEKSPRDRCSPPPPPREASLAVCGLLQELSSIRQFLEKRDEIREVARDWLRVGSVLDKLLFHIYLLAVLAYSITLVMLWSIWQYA

[4] = Displacement of [3H]methyllycaconitine from chimeric alpha-7nAChR S148A mutant /5HT3A receptor in tsA201 cells; format: cell-based, Homo sapiens; how it was run: as §1
[5] = target: T2, Neuronal acetylcholine receptor; alpha3/beta4 (Rattus norvegicus, UniProt P04757+P12392); assay: Antagonist activity at rat alpha3beta4 nAChR expressed in HEK293 cells by FMP assay; format: functional, cell-based, Homo sapiens
[6] = target: T2, Neuronal acetylcholine receptor; alpha3/beta4; assay: Displacement of [3H]epibatidine from recombinant rat alpha-3-beta-4 nAChr in HEK293 cell line; format: cell-based
[7] = target: T3, Neuronal acetylcholine receptor subunit alpha-7 (Homo sapiens, UniProt P36544); assay: Displacement of [3H]methyllycaconitine from chimeric alpha7nAChR/5HT3A in tsA201 cells; format: cell-based
Target sequence in this assay (P36544 23-502 limits assumed): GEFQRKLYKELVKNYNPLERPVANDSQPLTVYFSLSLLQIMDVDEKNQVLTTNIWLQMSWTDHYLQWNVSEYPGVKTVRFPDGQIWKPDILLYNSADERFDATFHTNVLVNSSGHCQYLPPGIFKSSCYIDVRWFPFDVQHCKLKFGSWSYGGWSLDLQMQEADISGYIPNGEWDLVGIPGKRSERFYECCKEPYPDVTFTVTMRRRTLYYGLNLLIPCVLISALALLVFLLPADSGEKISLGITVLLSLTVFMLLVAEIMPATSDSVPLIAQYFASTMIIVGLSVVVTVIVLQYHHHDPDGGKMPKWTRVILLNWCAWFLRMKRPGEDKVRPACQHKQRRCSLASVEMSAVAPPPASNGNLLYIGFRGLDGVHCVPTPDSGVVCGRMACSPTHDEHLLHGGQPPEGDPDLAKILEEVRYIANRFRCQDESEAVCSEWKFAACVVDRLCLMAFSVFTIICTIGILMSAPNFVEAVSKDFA

[8] = Displacement of [3H]methyllycaconitine from chimeric alpha7nAChR W55Y mutant/5HT3A receptor in tsA201 cells; format: cell-based, Homo sapiens; how it was run: as §1
[9] = cells; format: functional, cell-based; details: Homo sapiens, HEK293
[10] = target: T3, Neuronal acetylcholine receptor subunit alpha-7; assay: Antagonist activity at human alpha-7 nAChR in tsA201 cells coexpressed with Ric3 by FMP assay; format: functional, cell-based
Target sequence in this assay (P36544 whole entry): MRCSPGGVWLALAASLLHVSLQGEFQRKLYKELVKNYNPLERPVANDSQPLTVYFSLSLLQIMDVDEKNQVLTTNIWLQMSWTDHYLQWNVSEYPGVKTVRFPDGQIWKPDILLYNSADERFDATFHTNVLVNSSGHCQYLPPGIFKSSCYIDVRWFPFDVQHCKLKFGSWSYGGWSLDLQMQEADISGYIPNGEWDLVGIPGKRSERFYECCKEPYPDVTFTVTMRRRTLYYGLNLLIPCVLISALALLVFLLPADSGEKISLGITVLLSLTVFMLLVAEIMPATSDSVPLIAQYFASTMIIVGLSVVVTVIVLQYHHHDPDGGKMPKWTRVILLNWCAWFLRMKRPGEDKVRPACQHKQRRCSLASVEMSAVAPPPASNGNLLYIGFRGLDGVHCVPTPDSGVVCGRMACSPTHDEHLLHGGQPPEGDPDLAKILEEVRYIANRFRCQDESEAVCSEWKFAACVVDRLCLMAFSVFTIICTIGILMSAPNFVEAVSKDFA

[11] = target: T3, Neuronal acetylcholine receptor subunit alpha-7
Target sequence in this assay (P36544 whole entry): as above

[12] = Displacement of [3H]methyllycaconitine from chimeric alpha7nAChR K145A mutant/5HT3A receptor in tsA201 cells; format: cell-based, Homo sapiens; how it was run: as §1
[13] = system: tsA201; assay: Displacement of [3H]methyllycaconitine from chimeric alpha-7nAChR W149Y mutant/5HT3A receptor W149Y mutant in tsA201 cells; format: cell-based; details: Homo sapiens; how it was run: as §1
[14] = target: T3, Neuronal acetylcholine receptor subunit alpha-7; assay: Displacement of [3H]methyllycaconitine from alpha7 nAChR in tsA201 cells co-expressed with Ric3; format: cell-based
Target sequence in this assay (P36544 whole entry): as above

[15] = system: tsA201; assay: Displacement of [3H]methyllycaconitine from chimeric alpha-7nAChR Y93A mutant/5HT3A receptor in tsA201 cells; format: cell-based; details: Homo sapiens; how it was run: as §1
[16] = Displacement of [3H]methyllycaconitine from chimeric alpha7nAChR Y195A mutant/5HT3A receptor in tsA201 cells; format: cell-based, Homo sapiens; how it was run: as §1
[17] = target: T3, Neuronal acetylcholine receptor subunit alpha-7; assay: Displacement of [3H]methyllycaconitine from human alpha-7 in tsA201 cells coexpressed with 5HT3A receptor; format: cell-based
Target sequence in this assay (P36544 whole entry): as above

[18] = Displacement of [3H]methyllycaconitine from chimeric alpha-7nAChR Y168A mutant/5HT3A receptor in tsA201 cells; format: cell-based, Homo sapiens; how it was run: as §1
[19] = Antagonist activity at human alpha7 nAChR W149Y mutant co-expressed with human Ric3 in tsA201 cells by FMP assay; format: functional, cell-based
[20] = target: T4, Glycine receptor subunit alpha-1 (Homo sapiens, UniProt P23415); assay: Antagonist activity at human glycine alpha-1 receptor in HEK293 cells by FMP assay; format: functional, cell-based
T4 sequence (P23415 whole entry): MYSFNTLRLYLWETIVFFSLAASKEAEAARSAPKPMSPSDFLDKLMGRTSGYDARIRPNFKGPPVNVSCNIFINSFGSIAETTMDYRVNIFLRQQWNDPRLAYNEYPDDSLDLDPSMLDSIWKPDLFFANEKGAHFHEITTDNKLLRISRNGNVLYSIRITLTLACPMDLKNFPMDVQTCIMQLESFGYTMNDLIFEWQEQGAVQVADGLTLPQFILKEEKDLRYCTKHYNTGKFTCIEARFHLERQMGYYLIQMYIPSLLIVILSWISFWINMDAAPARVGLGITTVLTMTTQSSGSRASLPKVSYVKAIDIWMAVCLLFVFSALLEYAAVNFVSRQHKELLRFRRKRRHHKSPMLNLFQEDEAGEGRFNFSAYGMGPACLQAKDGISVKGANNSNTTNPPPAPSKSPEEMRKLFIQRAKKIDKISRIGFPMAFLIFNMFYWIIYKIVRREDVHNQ

[21] = target: Neuronal acetylcholine receptor; alpha4/beta4 (Rattus norvegicus, UniProt P09483+P12392); assay: Displacement of [3H]epibatidine from recombinant rat alpha-4-beta-4 nAChr in HEK293 cell line; format: cell-based
[22] = Displacement of [3H]methyllycaconitine from chimeric alpha-7nAChR N107A mutant/5HT3A receptor in tsA201 cells; format: cell-based, Homo sapiens; how it was run: as §1
[23] = Antagonist activity at human alpha-7 nAChR Y188A mutant coexpressed with human Ric3 in tsA201 cells by FMP assay; format: functional, cell-based
[24] = system: tsA201; assay: Displacement of [3H]methyllycaconitine from chimeric alpha-7nAChR W149A mutant/5HT3A receptor in tsA201 cells; format: cell-based; details: Homo sapiens; how it was run: as §1
[25] = target: T1, 5-hydroxytryptamine receptor 3A; assay: Antagonist activity at human 5HT3A receptor expressed in HEK293 cells by FMP assay; format: functional, cell-based

T2 sequence (P04757 whole entry): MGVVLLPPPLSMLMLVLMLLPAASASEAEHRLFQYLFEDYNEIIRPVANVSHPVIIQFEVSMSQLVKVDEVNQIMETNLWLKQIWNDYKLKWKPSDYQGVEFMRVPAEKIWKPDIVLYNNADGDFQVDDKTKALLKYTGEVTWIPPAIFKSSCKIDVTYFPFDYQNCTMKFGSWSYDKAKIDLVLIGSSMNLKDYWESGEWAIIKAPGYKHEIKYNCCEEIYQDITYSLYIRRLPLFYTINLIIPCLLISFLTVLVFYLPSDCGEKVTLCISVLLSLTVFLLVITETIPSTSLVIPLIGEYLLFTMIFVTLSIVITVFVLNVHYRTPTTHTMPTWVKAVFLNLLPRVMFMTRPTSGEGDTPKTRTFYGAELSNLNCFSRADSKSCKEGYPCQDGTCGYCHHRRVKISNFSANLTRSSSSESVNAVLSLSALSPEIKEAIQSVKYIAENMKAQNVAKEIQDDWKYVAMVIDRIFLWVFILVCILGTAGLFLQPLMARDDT
T2 sequence (P12392 whole entry): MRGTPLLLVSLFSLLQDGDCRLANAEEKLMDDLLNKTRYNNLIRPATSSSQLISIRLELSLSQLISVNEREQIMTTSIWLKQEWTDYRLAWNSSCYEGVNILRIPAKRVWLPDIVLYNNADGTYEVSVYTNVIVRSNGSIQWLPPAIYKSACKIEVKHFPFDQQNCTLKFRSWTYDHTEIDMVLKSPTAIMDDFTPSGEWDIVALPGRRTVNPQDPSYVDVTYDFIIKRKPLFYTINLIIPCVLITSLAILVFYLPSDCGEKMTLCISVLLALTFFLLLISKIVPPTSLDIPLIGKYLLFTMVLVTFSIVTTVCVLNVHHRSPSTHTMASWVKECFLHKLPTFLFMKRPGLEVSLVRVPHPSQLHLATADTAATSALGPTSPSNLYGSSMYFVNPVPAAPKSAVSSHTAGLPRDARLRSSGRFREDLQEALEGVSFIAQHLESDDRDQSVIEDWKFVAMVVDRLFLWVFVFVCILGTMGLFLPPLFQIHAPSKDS
Chain of Neuronal acetylcholine receptor; alpha4/beta4 (P09483 whole entry): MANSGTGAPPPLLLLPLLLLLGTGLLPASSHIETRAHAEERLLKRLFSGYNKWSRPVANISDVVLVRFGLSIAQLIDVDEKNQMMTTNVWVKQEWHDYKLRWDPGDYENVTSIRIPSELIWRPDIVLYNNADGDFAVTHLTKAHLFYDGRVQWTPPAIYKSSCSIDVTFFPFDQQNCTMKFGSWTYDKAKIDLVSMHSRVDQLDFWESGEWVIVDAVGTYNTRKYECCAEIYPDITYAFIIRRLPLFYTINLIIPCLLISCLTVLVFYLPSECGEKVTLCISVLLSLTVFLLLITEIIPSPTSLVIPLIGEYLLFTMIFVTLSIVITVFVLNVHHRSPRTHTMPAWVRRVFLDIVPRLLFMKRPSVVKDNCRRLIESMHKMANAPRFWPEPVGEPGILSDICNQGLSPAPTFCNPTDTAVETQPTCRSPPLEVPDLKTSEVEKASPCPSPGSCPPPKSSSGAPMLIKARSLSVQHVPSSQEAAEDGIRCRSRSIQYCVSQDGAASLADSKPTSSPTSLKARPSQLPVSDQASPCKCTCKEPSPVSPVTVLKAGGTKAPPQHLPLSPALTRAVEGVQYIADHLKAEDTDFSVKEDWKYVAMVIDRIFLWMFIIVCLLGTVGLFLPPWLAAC
Chain of Neuronal acetylcholine receptor; alpha4/beta4 (P12392 whole entry): as the sequence (P12392 whole entry) above

With O=[N+]([O-])c1ccc(C[N+]23CC[C@@H]4[C@@H]5[C@@H]6[C@@H](OCC=C(C2)[C@@H]6C[C@@H]43)N2c3ccccc3[C@@]34CC[N+]6(Cc7ccc([N+](=O)[O-])cc7)CC7=CCO[C@H]([C@@H]([C@H]23)[C@H]7C[C@@H]46)N5c2ccccc2)cc1.[Br-].[Br-] (stereo partly drawn) the Activity [1] was “inactive”, the Activity [2] was “inactive” and the Ki [3] was 23000 nM. The Ki [4] was 160 nM, the pKi [4] was 6.8 and the pIC50 ([5]; hek293) was less than 4. It also gave an IC50 ([5]; read-out: IC50) greater than 100000 nM, a Ki [6] greater than 100000 nM and a pKi ([6]; hek293) of less than 4. For the same molecule, the Ki [7] was 18 nM, the pKi [7] was 7.74 and the Ki [8] was 37 nM. The pKi [8] was 7.43, the IC50 ([9]; read-out: IC50) was greater than 100000 nM and the IC50 ([9]; read-out: pIC50 (converted)) was greater than 100000 nM. For the same molecule, the IC50 ([10]; read-out: IC50) was 370 nM, the IC50 ([10]; read-out: pIC50 (converted)) was 372 nM and the IC50 [11] was 360 nM and 363 nM. The Ki [12] was 28 nM, the pKi [12] was 7.56 and the Activity [13] was “inactive”. The Ki ([14]; read-out: Ki) was 29 nM, the Ki ([14]; read-out: pKi (converted)) was 31.6 nM and the Activity [15] was “inactive”. The Ki [16] was 740 nM, the pKi [16] was 6.13 and the Ki ([17]; read-out: Ki) was 22 nM. For the same molecule, the Ki ([17]; read-out: pKi (converted)) was 20 nM, the Ki [18] was 34 nM and the pKi [18] was 7.47. For the same molecule, the IC50 ([19]; read-out: IC50) was 1200 nM, the IC50 ([19]; read-out: pIC50 (converted)) was 1170 nM and the IC50 [20] was greater than 100000 nM. It also gave a pIC50 ([20]; hek293) of less than 4, a Ki [21] greater than 100000 nM and a pKi ([21]; hek293) of less than 4. For the same molecule, the Ki [22] was 17 nM, the pKi [22] was 7.76 and the IC50 ([23]; read-out: IC50) was 15000 nM. The IC50 ([23]; read-out: pIC50 (converted)) was 15500 nM, the Activity [24] was “inactive” and the pIC50 ([25]; hek293) was less than 4. For the same molecule, the IC50 ([25]; read-out: IC50) was greater than 100000 nM.
